# What was measured:
# U-87 MG = experiment: Antiproliferative activity against human U-87MG cells assessed as inhibition of cell growth measured after 72 hrs by MTT assay; type: functional, cell-based, U-87MG ATCC
# Method in brief: (§1)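 Cells were seeded at 4000–5000/well and held 24 h at 37 °C in 5% CO2. Compounds were added at the indicated final concentrations and incubated 72 h. MTT was added (5 mg/mL in PBS, stated as final) for 4 h at 37 °C. Formazan was dissolved in DMSO and absorbance read at 490 nm. The 50% growth-inhibitory concentration is the mean of three independent experiments ± SE.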
# MDA-MB-231 = experiment: Antiproliferative activity against human MDA-MB-231 cells assessed as inhibition of cell growth measured after 72 hrs by MTT assay; type: functional, cell-based; details: MDA-MB-231, 72 h; method in brief: as §1
# Focal adhesion kinase 1 = Focal adhesion kinase 1 (Homo sapiens, UniProt Q05397); experiment: Inhibition of N-terminal GST-fused human truncated FAK (376 to 1052 residues) expressed in baculovirus expression system using tyrosine kinase peptide as substrate measured after 50 mins in presence of ATP by homogenous time resolved flourescence assay
# Sequence of Focal adhesion kinase 1 (Q05397 whole entry, the tested form may be a part): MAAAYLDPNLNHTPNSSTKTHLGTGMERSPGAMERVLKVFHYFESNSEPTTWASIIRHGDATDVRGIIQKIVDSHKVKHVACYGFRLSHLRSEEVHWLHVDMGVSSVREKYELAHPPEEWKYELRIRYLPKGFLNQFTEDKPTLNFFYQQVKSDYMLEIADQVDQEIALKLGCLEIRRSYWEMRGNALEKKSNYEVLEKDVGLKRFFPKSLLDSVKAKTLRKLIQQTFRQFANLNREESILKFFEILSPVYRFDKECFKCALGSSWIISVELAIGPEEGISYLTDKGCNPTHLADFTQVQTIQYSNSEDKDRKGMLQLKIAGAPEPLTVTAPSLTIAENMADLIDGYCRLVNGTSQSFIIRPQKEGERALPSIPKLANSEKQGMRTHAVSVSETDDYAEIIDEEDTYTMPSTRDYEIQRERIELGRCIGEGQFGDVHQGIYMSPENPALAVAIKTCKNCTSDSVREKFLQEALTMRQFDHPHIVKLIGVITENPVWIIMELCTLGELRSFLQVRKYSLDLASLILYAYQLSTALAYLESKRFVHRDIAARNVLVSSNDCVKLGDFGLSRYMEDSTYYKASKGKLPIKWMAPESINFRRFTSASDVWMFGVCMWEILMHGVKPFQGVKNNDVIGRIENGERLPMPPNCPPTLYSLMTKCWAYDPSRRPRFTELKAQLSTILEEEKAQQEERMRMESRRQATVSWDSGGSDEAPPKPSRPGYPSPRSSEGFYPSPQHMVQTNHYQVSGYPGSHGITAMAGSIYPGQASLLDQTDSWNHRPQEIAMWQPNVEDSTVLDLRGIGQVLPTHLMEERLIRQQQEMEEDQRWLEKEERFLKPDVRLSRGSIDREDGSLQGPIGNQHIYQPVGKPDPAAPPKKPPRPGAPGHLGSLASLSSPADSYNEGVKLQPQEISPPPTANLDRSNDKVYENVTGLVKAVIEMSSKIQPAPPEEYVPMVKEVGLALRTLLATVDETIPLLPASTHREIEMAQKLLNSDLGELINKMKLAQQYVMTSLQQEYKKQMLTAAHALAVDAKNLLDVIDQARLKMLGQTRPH
# A549 = experiment: Antiproliferative activity against human A549 cells assessed as inhibition of cell growth measured after 72 hrs by MTT assay; type: functional, cell-based; details: A549, 72 h; method in brief: as §1
# HK-2 = experiment: Cytotoxicity against human HK2 cells assessed as inhibition of cell proliferation measured after 72 hrs by MTT assay; type: cell-based; details: HK-2, 72 h; method in brief: as §1
IC50 (U-87 MG) [µM],IC50 (MDA-MB-231) [µM],IC50 (Focal adhesion kinase 1) [µM],IC50 (A549) [µM],SMILES,IC50 (HK-2) [µM]
0.36,0.41,0.199,0.41,COc1ccccc1-c1csc2cnc(Nc3ccc(NC(=O)[C@@H]4CCCNC4)cc3)nc12,
0.46,0.24,0.0257,0.87,COc1ccccc1-c1csc2cnc(Nc3ccc(C(=O)NC4CCNCC4)c(C)c3)nc12,4.45
2.37,1.61,0.0483,2.75,COc1ccccc1-c1csc2cnc(Nc3ccc(C(=O)NC4CCNCC4)cc3F)nc12,
,5.35,0.118,5.71,COc1ccccc1-c1csc2cnc(Nc3ccc(C(=O)NC4CCOCC4)c(F)c3)nc12,
0.3,0.44,0.167,0.5,COc1ccccc1-c1csc2cnc(Nc3ccc(NC(=O)[C@H]4CCCNC4)cc3)nc12,4.89
6.4,2.24,0.0272,2.88,COc1cc(C(=O)NC2CCNCC2)ccc1Nc1ncc2scc(-c3ccccc3OC)c2n1,12.2
1.48,2.57,0.0242,5.39,COc1ccccc1-c1csc2cnc(Nc3cc(F)c(C(=O)NC4CCNCC4)cc3F)nc12,
2.09,2.75,0.709,4.11,COc1ccccc1-c1csc2cnc(Nc3ccc(C(=O)NC4CCNCC4)cc3C(F)(F)F)nc12,
0.21,2.77,0.144,1.95,COc1ccccc1-c1csc2cnc(Nc3ccc(NC(=O)CN)cc3)nc12,
3.59,1.16,0.0382,1.9,COc1cc(C(=O)NC2CCNCC2)c(F)cc1Nc1ncc2scc(-c3ccccc3OC)c2n1,0.78
0.25,3.24,0.0265,3.42,COc1ccccc1-c1csc2cnc(Nc3ccc(C(=O)NC4CCNCC4)cc3C)nc12,
,8.62,0.149,4.45,COc1ccccc1-c1csc2cnc(Nc3ccc(C(=O)NC[C@H]4CCCNC4)c(F)c3)nc12,
1.06,1.05,0.0577,0.45,COc1ccccc1-c1csc2cnc(Nc3ccc(NC(=O)C4CCNCC4)cc3)nc12,11.7
,2.89,0.111,5.05,COc1ccccc1-c1csc2cnc(Nc3ccc(C(=O)NC[C@@H]4CCCNC4)c(F)c3)nc12,
0.65,0.11,0.0388,0.36,COc1ccccc1-c1csc2cnc(Nc3ccc(C(=O)NC4CCNCC4)cc3)nc12,11.4
,0.35,0.0478,0.66,COc1ccccc1-c1csc2cnc(Nc3ccc(C(=O)NC4CCN(C)CC4)c(F)c3)nc12,
,1.53,0.12,3.41,COc1ccccc1-c1csc2cnc(Nc3ccc(C(=O)NCC4CCNCC4)c(F)c3)nc12,
,0.26,0.0713,0.43,COc1ccccc1-c1csc2cnc(Nc3ccc(C(=O)N[C@@H]4CCNC4)c(F)c3)nc12,

# Further lines, the molecule ahead of its results:
SMILES,IC50 (U-87 MG) [µM],IC50 (MDA-MB-231) [µM],IC50 (Focal adhesion kinase 1) [µM],IC50 (A549) [µM],IC50 (HK-2) [µM]
CCOc1cc(C(=O)NC2CCNCC2)ccc1Nc1ncc2scc(-c3ccccc3OC)c2n1,2.03,4.39,0.166,5.77,
COc1ccc(-c2csc3cnc(Nc4ccc(CP(=O)(OC)OC)cc4)nc23)cc1,,,1.06,,
CNC(=O)c1ccc(Nc2ncc3scc(-c4ccccc4OC)c3n2)cc1,0.71,2.12,0.0793,0.31,0.71
COP(=O)(Cc1ccc(Nc2ncc3scc(-c4cccc(S(C)(=O)=O)c4)c3n2)cc1)OC,,,0.14,,
CCOP(=O)(Cc1ccc(Nc2ncc3scc(-c4ccccc4OC)c3n2)cc1)OCC,1.3,4.94,0.157,0.96,
COc1ccccc1-c1csc2cnc(Nc3ccc(CP(=O)(OC)OC)cc3)nc12,1.71,7.81,0.134,1.8,
COP(=O)(Cc1ccc(Nc2ncc3scc(-c4cccc(NC(C)=O)c4)c3n2)cc1)OC,,,0.377,,
CCOP(=O)(Cc1ccc(Nc2ncc3scc(-c4ccccc4OC)c3n2)cc1)N1CCOCC1 (centres undefined),1.22,8.35,0.351,0.85,
CNC(=O)c1cccc(-c2csc3cnc(Nc4ccc(CP(=O)(OC)OC)cc4)nc23)c1,,,0.324,,
COP(=O)(Cc1ccc(Nc2ncc3scc(-c4ccccc4C(C)=O)c3n2)cc1)OC,,,1.08,,
CNC(=O)c1ccccc1Nc1nc(Nc2ccc(N3CCOCC3)cc2OC)ncc1Cl,1.67,4.06,,1.16,
CCOP(=O)(Cc1ccc(Nc2ncc3scc(-c4ccccc4OC)c3n2)cc1)NC (centres undefined),1.3,1.21,0.184,1.73,
COP(=O)(Cc1ccc(Nc2ncc3scc(-c4cccc(N(C)S(C)(=O)=O)c4)c3n2)cc1)OC,,,0.638,,
COP(=O)(Cc1ccc(Nc2ncc3scc(-c4cccc(C(C)=O)c4)c3n2)cc1)OC,,,0.351,,
COc1ccccc1-c1csc2cnc(Nc3ccc(C(=O)N[C@H]4CCNC4)c(F)c3)nc12,,0.56,0.132,0.87,
CCOP(=O)(OCC)C(O)c1ccc(Nc2ncc3scc(-c4ccccc4OC)c3n2)cc1 (centres undefined),1.95,2.64,0.321,0.35,
